Bioassay records deposited in PubChem by several laboratories.
NR2E3 ag-1 = NR2E3 (human) agonism. Q9Y5X4. GST-NR2E3/biotin-RetCOR TR-FRET, 1536-well. inhibition of corepressor binding, % at 4.78 µM. actives 0.12% (n = 320,000). AID 2300;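 active means percent inhibition above the cutoff of mean plus 3 SD of all tested compounds, set per screening campaign, cut at about 20% in these data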;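 further: 0% = DMSO wells and 100% = biotin wells as full block of FRET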
Target sequence (Q9Y5X4 whole entry, looked up): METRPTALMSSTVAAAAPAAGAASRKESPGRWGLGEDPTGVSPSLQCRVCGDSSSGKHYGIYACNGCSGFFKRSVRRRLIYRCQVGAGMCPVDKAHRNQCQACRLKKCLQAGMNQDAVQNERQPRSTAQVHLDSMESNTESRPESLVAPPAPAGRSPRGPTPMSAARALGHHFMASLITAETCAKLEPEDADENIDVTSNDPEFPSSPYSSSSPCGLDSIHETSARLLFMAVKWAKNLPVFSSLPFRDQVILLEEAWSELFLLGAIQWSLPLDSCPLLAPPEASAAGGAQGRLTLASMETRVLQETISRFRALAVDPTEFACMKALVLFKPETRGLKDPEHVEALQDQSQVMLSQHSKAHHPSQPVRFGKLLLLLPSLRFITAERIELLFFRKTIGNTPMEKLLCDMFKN
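System: GST-NR2E3 and biotin-RetCOR proteins; probe or stimulus: 7 nM biotin-RetCOR; doses: compound at 4.8 µM, single dose; schedule: Compound–protein incubation for 5 h at 4 °C; detection: time-resolved FRET; read-out: percent inhibition; controls: biotin wells as high control, 0.6% DMSO wells as low control; format: 1536-well plates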
JMJD2C inh = blocks human GASC-1 demethylase activity; Q9H3R0; GST-JMJD2C(1-420) H3K9me3 demethylation, DELFIA europium; inhibition, % at 2.35 µM; actives 0.069% (n = 330,000); AID 2099;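 active means more than half of a compound's replicate wells show inhibition beyond 50%, single wells judged on their own value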;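 further: signal counts dimethyl H3K9 product captured on neutravidin plate; 0% = median of DMSO wells and 100% = 0.3 times that DMSO median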
ADAM17 inh = ADAM17 inhibition, QFRET primary screen | inhibition, % at 6.95 µM | P78536 | recombinant ADAM17, EDANS/DABCYL FRET peptide cleavage | actives 0.83% (n = 370,000);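 active means inhibition above the mean of compounds lying between control limits plus 3 SD, set per campaign, cut at about 8.5% in these data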;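 further: 0% = DMSO-only wells as the low control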
ADAM10 inh = inhibits human ADAM10; recombinant ADAM10, EDANS/DABCYL FRET peptide cleavage, 3 h; inhibition, % at 7 µM; actives 0.62% (n = 370,000); AID 720582;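 active means inhibition above a per-campaign cutoff equal to the mean of compounds falling between control-based bounds plus 3 SD, cut at about 20% in these data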;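 further: 0% = DMSO wells while the 100% control is not disclosed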
NR2E3 ag-2 = agonists of human NR2E3 nuclear receptor; Q9Y5X4; CHO-S Gal4-NCOR/VP16-NR2E3 two-hybrid, luciferase; inhibition of corepressor binding, % at 3.98 µM; actives 0.35% (n = 360,000); AID 602229;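 active means inhibition above the mean of all tested compounds plus 3 SD, cut at about 70% in these data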;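 further: 0% = DMSO with NR2E3 transfected cells and 100% = cells lacking NR2E3 construct; higher means lower luciferase signal from less NR2E3 corepressor binding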
KLK7 zymogen act = proKLK7 (human) activation, primary screen; activation, % at 7 µM; actives 0.9% (n = 370,000); purified proKLK7, EDANS-DABCYL substrate fluorescence; 100% is mature enzyme control, 0% vehicle; P49862;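 active means activation above the mean of all tested compounds plus 3 SD, computed per campaign excluding outliers beyond control limits, cut at about 13% in these data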
ADAM10 confirm = confirmation of inhibitors of human ADAM10 | shares compounds with ADAM10 inh | ADAM10 QFRET peptide cleavage, EDANS fluorescence | inhibition, % at 6.95 µM | actives 1% (n = 2,100);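 active means inhibition above about 20% chosen separately for each screening run, limit read from the data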;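 further: 0% = DMSO wells and 100% = marimastat wells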
ADAM17 counter = inhibits human ADAM17 in ADAM10 exosite counter-screen. AID 743214. shares compounds with ADAM10 inh. actives 0.5% (n = 2,100). inhibition, % at 6.95 µM. ADAM17 QFRET peptide cleavage, EDANS fluorescence;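 active means mean triplicate inhibition above the solvent-only control wells' mean plus 3 SD, cut at about 12% in these data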;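 further: 0% = DMSO wells and 100% = marimastat wells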
ADAM10 ctr = ADAM10 inhibition, counter-screen for ADAM17 exosite hits; inhibition, % at 6.95 µM; actives 47% (n = 2,900); shares compounds with ADAM17 inh; AID 743256; recombinant ADAM10, EDANS/DABCYL FRET peptide cleavage, 3 h;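 active means mean inhibition over the triplicate runs exceeds the activity threshold set in the earlier primary screen, cut at about 20% in these data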;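 further: 0% = DMSO wells and 100% = marimastat wells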
ADAM17 confirm = human ADAM17 inhibition, confirmation; shares compounds with ADAM17 inh; AID 743257; recombinant ADAM17, EDANS/DABCYL QFRET peptide cleavage; inhibition, % at 6.95 µM; actives 65% (n = 2,900);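 active means mean inhibition across replicates above the hit cutoff set in the primary screen, cut at about 8.5% in these data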;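 further: 0% = DMSO wells and 100% = marimastat wells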
Starred values were filed as active, the others as inactive; . = no result shown. Only some compounds are listed: those with a hit (about 2.5% of all), similar ones and a draw of the others.

SMILES | NR2E3 ag-1 | JMJD2C inh | ADAM17 inh | ADAM10 inh | NR2E3 ag-2 | KLK7 zymogen act | ADAM10 confirm | ADAM17 counter | ADAM10 ctr | ADAM17 confirm
CC(C)(C)OC(=O)NCCCCCNC(=O)c1[nH]cnc1C(=O)N[C@@H](Cc1ccccc1)C(=O)OCc1ccccc1 | 3 | -9 | 11* | 23* | -1 | 1 | 8 | 2 | 41* | 21*
CC(C)(C)OC(=O)NCCCCCNC(=O)c1ncn(Cc2ccccc2)c1C(=O)NCCCCCNC(=O)OC(C)(C)C | . | -1 | 13* | 20* | 31 | 0 | 2 | 1 | 31* | 16*
Cc1ccc(NS(=O)(=O)c2ccc3c(c2)n(C)c(=O)n3C)c(C)c1 | 0 | 3 | 0 | 8 | 14 | 0 | . | . | . | .
COc1ccc2c(c1)c(CC(=O)Nc1cc(C)ccc1C)c(C)n2C(=O)c1ccc(Cl)cc1 | -1 | 1 | -3 | -2 | -28 | 0 | . | . | . | .
C=C(C)COc1ccc(-c2[nH]ncc2-c2ccccc2OC)c(O)c1 | 1 | -3 | 18* | 29* | -32 | -1 | 11 | 3 | 37* | 19*
COc1ccc2c(c1)c(CC(=O)Nc1ccc(C(C)=O)cc1)c(C)n2C(=O)c1ccc(Cl)cc1 | 0 | 2 | 12* | 24* | -23 | -17 | 15 | 5 | 30* | 18*
Cc1cc(C(=O)OC(C(=O)Nc2cccc(C(F)(F)F)c2)c2ccccc2)c(C)o1 (stereo not drawn) | 0 | -7 | 16* | 30* | -12 | 1 | 7 | 3 | 38* | 24*
O=C(Nc1cccc(Cl)c1)c1ccc(OC(=S)N2CCOCC2)cc1 | 0 | -33 | -4 | -3 | -87 | 0 | . | . | . | .
CCOc1cc(-c2nc(-c3ccccc3)c(-c3cc([N+](=O)[O-])ccc3C)[nH]2)ccc1O | 2 | -6 | 12* | 31* | -11 | -1 | 7 | 3 | 21* | 12*
OCCN(Cc1ccccc1)CC(O)COc1ccc(-c2ccccc2)cc1 (stereo not drawn) | 4 | -7 | 13* | 30* | -7 | 1 | 4 | 1 | 31* | 16*
Cc1cc(C(=O)COC(=O)c2ccc(O)cc2)c(C)n1CC1COc2ccccc2O1 (stereo not drawn) | 1 | 2 | 20* | 26* | -15 | 0 | 7 | 3 | 13 | 8
C=CC[C@@H](CC(=O)N(CCO)Cc1ccccc1)C(=O)N[C@H](COC(=O)[C@@H](CC=C)CC(=O)OC(C)(C)C)Cc1c[nH]c2ccccc12 | . | -6 | 14* | 25* | -12 | 0 | 2 | 1 | 33* | 16*
Cc1cc(C)c(-c2cc(NC(=O)COC(=O)c3ccc(C#N)cc3)n(-c3ccccc3)n2)cc1C | -2 | -45 | 9.1* | 23* | -35 | -1 | 15 | 4 | 22* | 13*
O=C(CSc1nnc(Cc2ccccc2)n1-c1cccc(Cl)c1)N1CCOCC1 | 3 | 30 | -1 | -13 | -6 | 0 | . | . | . | .
Nc1ncnc2c1ncn2[C@@H]1O[C@H](C(=O)N[C@H]2c3ccccc3C[C@H]2O)[C@@H](O)[C@H]1O | . | . | 2 | -4 | 25 | -1 | . | . | . | .
CCNC(=O)N1CCCC(C(=O)c2ccc(C(F)(F)F)cc2)C1 (stereo not drawn) | -2 | -9 | -1 | -7 | 0 | 0 | . | . | . | .
COc1cccc(NC(=O)C(Sc2nnc(Nc3ccccc3C)s2)c2ccccc2)c1 (stereo not drawn) | -1 | -1 | 14* | 33* | -17 | 0 | 9 | 3 | 29* | 15*
